Source: ChEMBL document CHEMBL4261646, “Bisphosphonate Inhibitors of Mammalian Glycolytic Aldolase” (J Med Chem, 2018)
The source made the active and inactive calls. No cut-off for these calls is given here.

What was measured:
[1] = Competitive-inhibition of fructose-bisphosphate aldolase (unknown origin) using FBP as substrate and […] in presence of constant enzyme concentration by UV-Vis spectrophotometry dependent TIM/GDH coupled assay based double-reciprocal plot analysis; parameters: species or system Homo sapiens
Summary of the method: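 Recombinant rabbit muscle aldolase at 0.01 μg/mL in TIM/GDH-coupled assay (NADH oxidation at 340 nm, 25 °C, Tris-acetate pH 7.5, 0.3 mM NADH).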

[2] = Inhibition of fructose-bisphosphate aldolase (unknown origin); parameters: species or system Homo sapiens
[3] = (§1) Dual competitive-inhibition of fructose-bisphosphate aldolase (unknown origin) using FBP as substrate and […] in presence of constant enzyme concentration by UV-Vis spectrophotometry dependent TIM/GDH coupled assay based double-reciprocal plot analysis; parameters: species or system Homo sapiens
Summary of the method: (§2)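 Recombinant rabbit muscle aldolase was expressed in E. coli BL21-SI. Cleavage of FBP was coupled to TIM/GDH, and NADH oxidation was followed at 340 nm at 25 °C. Buffer was 50 mM Tris-acetate pH 7.5 with 1 mM EDTA and 0.3 mM NADH. Initial rates were fitted to a two-site reversible linear competitive model. At least three independent assays.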

[4] = as §1, with “origin) assessed as inhibition constant for two competitive binding sites in enzyme active site” for “origin)”; parameters: species or system Homo sapiens; summary of the method: as §2
HeLa [5] = experiment: Growth inhibition of human HeLa cells at 1 to 50 uM after 24 to 72 hrs by trypan blue exclusion assay; type: functional, cell-based
Summary of the method: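 HeLa cells were seeded at 3 x 10^5 cells/plate and grown in DMEM at 37 °C/5% CO2 with filter-sterilized inhibitor for 24, 48 or 72 h. Cells were trypsinized (0.25%), pelleted and resuspended. Total cells were counted by Trypan blue exclusion on a hemocytometer. At least three independent experiments; Student's two-tailed t-test.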

[6] = Inhibition of rabbit muscle fructose-bisphosphate aldolase using FBP as substrate and NADH by spectrophotometry based coupled enzyme assay; parameters: species or system Oryctolagus cuniculus
Summary of the method: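 Recombinant rabbit muscle aldolase was expressed in E. coli. FBP cleavage was coupled to triose-phosphate isomerase/glycerol-3-phosphate dehydrogenase, and NADH oxidation was read at 340 nm at 25 °C. Buffer was 50 mM Tris-acetate pH 7.5 with 1 mM EDTA and 0.3 mM NADH. Reactions were started by adding enzyme. At least three independent assays.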

[7] = Inhibition of fructose-bisphosphate aldolase (unknown origin) using FBP as substrate and NADH preincubated for 0 mins followed by substrate addition by UV-Vis spectrophotometry based TIM/GDH coupled assay; parameters: species or system Homo sapiens
Summary of the method: (§3)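 Recombinant rabbit muscle aldolase was pre-incubated for the listed time with inhibitor at 0.01–20 μM, then assayed with 10 μM FBP. Cleavage was read by TIM/GDH coupling as NADH oxidation at 340 nm, 25 °C, in 50 mM Tris-acetate pH 7.5, 1 mM EDTA, 0.3 mM NADH. IC50 was taken from a 4-parameter fit; at least three independent assays.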

[8] = Inhibition of fructose-bisphosphate aldolase (unknown origin) using FBP as substrate and NADH preincubated for 10 mins followed by substrate addition by UV-Vis spectrophotometry based TIM/GDH coupled assay; parameters: species or system Homo sapiens; summary of the method: as §3
[9] = Inhibition of fructose-bisphosphate aldolase (unknown origin) using FBP as substrate and NADH preincubated for 30 mins followed by substrate addition by UV-Vis spectrophotometry based TIM/GDH coupled assay; parameters: species or system Homo sapiens; summary of the method: as §3
[10] = Inhibition of fructose-bisphosphate aldolase (unknown origin) using FBP as substrate and NADH preincubated for 90 mins followed by substrate addition by UV-Vis spectrophotometry based TIM/GDH coupled assay; parameters: species or system Homo sapiens; summary of the method: as §3
[11] = Inhibition of fructose-bisphosphate aldolase (unknown origin) using FBP as substrate and NADH preincubated for 180 mins followed by substrate addition by UV-Vis spectrophotometry based TIM/GDH coupled assay; parameters: species or system Homo sapiens; summary of the method: as §3
[12] = Slow binding inhibition of fructose-bisphosphate aldolase (unknown origin) assessed as dissociation constant using FBP as substrate and NADH by UV-Vis spectrophotometry dependent TIM/GDH coupled assay based Dixon plot analysis; parameters: species or system Homo sapiens
Summary of the method: (§4)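 Recombinant rabbit muscle aldolase, TIM/GDH-coupled NADH oxidation at 340 nm, 25 °C, in Tris-acetate pH 7.5 buffer with 1 mM EDTA and 0.3 mM NADH. Progress curves were recorded with 20–200 μM FBP and 0.5–75 μM inhibitor. Slow-binding constants came from non-linear regression under the Morrison–Walsh model; at least three independent assays.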

[13] = Slow binding inhibition of fructose-bisphosphate aldolase (unknown origin) assessed as overall inhibition constant using FBP as substrate and NADH by UV-Vis spectrophotometry dependent TIM/GDH coupled assay based Dixon plot analysis; parameters: species or system Homo sapiens; summary of the method: as §4
HeLa [14] = experiment: Growth inhibition of human HeLa cells at 50 uM after 72 hrs by trypan blue exclusion assay relative to control; type: functional; conditions: read-out: GI
Summary of the method: (§5)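 Cells seeded in DMEM (HeLa 3 x 10^5, HEK293 2 x 10^5 per plate) were kept at 37 °C, 5% CO2 with filter-sterilized compound for 24, 48 or 72 h. Cells were trypsinized and total counts made by Trypan blue exclusion on a hemocytometer. Student's two-tailed t-test; at least three independent experiments.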

HeLa [15] = experiment: Growth inhibition of human HeLa cells at 10 uM after 72 hrs by trypan blue exclusion assay relative to control; type: functional; conditions: read-out: GI; summary of the method: as §5
HEK293 = experiment: Growth inhibition of HEK293 cells at 1 to 50 uM after 24 to 72 hrs by trypan blue exclusion assay; type: cell-based; conditions: human, hek293, 50 µM; summary of the method: as §5
[16] = Slow binding inhibition of fructose-bisphosphate aldolase (unknown origin) assessed as dibasic species population adjusted dissociation constant using FBP as substrate and NADH by UV-Vis spectrophotometry dependent TIM/GDH coupled assay based Dixon plot analysis; parameters: species or system Homo sapiens; conditions: read-out: Ki(app)
[17] = Slow binding inhibition of fructose-bisphosphate aldolase (unknown origin) assessed as dibasic species population adjusted overall inhibition constant using FBP as substrate and NADH by UV-Vis spectrophotometry dependent TIM/GDH coupled assay based Dixon plot analysis; parameters: species or system Homo sapiens; conditions: read-out: Ki(app)
HeLa [18] = experiment: Growth inhibition of human HeLa cells after 72 hrs by trypan blue exclusion assay relative to control; type: functional, cell-based; summary of the method: as §5
HeLa [19] = experiment: Growth inhibition of human HeLa cells assessed as transport efficiency corrected EC50 for after 72 hrs by trypan blue exclusion assay relative to control; type: functional, cell-based

**Q.** With O=P(O)(O)Oc1ccc2cc(OP(=O)(O)O)ccc2c1 as the compound, how does the Ki [1] read?
**A.** 280 nM

**Q.** And the Ki [2]?
**A.** 280 nM

**Q.** With O=P(O)(O)C(c1ccc2cc(O)ccc2c1)P(=O)(O)O as the compound, how does the Ki [3] read?
**A.** 13000 nM

**Q.** What about the Ki [4] of the same compound?
**A.** 9000 nM

**Q.** Which Ki [1] does the source give for O=P(O)(O)Oc1ccc(C(P(=O)(O)O)P(=O)(O)O)cc1 here?
**A.** 42000 nM

**Q.** What about the “growth inhibition (GI)” value (HeLa [5]) of the same compound?
**A.** inactive

**Q.** With O=C(COP(=O)(O)O)[C@@H](O)[C@@H](O)[C@H](O)COP(=O)(O)O as the compound, how does the Ki [6] read?
**A.** 120000 nM

**Q.** Which results are given for O=P([O-])([O-])Oc1ccc2cc(C(P(=O)([O-])[O-])P(=O)([O-])[O-])ccc2c1.[Li+].[Li+].[Li+].[Li+].[Li+].[Li+]?
**A.** IC50 [7]: 670 nM; IC50 [8]: 170 nM; IC50 [9]: 130 nM; IC50 [10]: 60 nM; IC50 [11]: 68 nM; Ki [12]: 280 nM; Ki [13]: 38 nM; inhibition of growth at 50 µM (HeLa [14]): 50%; inhibition of growth at 10 µM (HeLa [15]): 30%; growth inhibition (GI) (HEK293): Non-Toxic; Ki [16]: 56 nM; Ki [17]: 7.6 nM; EC50 (HeLa [18]): 50000 nM; EC50 (HeLa [19]): 75 nM
